EP2 modulator – modulators of human EP2 prostaglandin E2 receptor | P43116 | EP2-expressing cells, cAMP HTRF FRET, PGE2 co-stimulation | induction, % at 25 µM | hit rate 0.83% among 260,000 | AID 940;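 active means compounds whose cAMP rise, as percent of the full-agonist control response, exceeds 60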;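 further: rat C6 glioma line stably carrying human EP2 under a CMV promoter; the protocol text gives 20 µM as final concentration; 100% = response of wells given 1 µM PGE2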
PGE2 EP2 inh – EP2 receptor (human) inhibition; P43116; C6 glioma cells expressing human EP2, cAMP TR-FRET; cells stimulated with saturating PGE2; inhibition, % at 25 µM; hit rate 0.52% among 260,000; AID 1422;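 active means percent inhibition above 40 after rounding to a whole number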;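 further: rat C6 glioma host cells with rolipram phosphodiesterase inhibitor present; the protocol text gives 20 µM as final concentration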
FXIIa inh 1536 – inhibitors of human coagulation factor XIIa; purified FXIIa, Boc-QGR-AMC fluorogenic substrate, 2 h; inhibition, % at 5 µM; hit rate 0.3% among 220,000; AID 800; in the data active means inhibition above about 40%;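 further: 0% = enzyme with no compound and 100% = blank without enzyme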
hK5 inh – inhibitors of human kallikrein 5 | recombinant hK5, fluorogenic AMC substrate cleavage | hit rate 0.59% among 210,000 | Q9Y337 | inhibition, % at 5 µM | AID 873;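 active means inhibition of 40% or more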;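 further: 0% = enzyme controls without compound and 100% = no-enzyme blanks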
FXIa inh 1536 – factor XIa (human) inhibition. hit rate 0.14% among 220,000. purified FXIa, Boc-Glu-Ala-Arg-AMC fluorogenic substrate. inhibition, % at 5 µM;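 active means inhibition of at least 40%; inactive means inhibition below 40%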;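 further: fluorescence of freed AMC excited at 355 nm; 0% = enzyme without compound and 100% = no enzyme blank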
Target sequence (P03951 19-387 limits assumed): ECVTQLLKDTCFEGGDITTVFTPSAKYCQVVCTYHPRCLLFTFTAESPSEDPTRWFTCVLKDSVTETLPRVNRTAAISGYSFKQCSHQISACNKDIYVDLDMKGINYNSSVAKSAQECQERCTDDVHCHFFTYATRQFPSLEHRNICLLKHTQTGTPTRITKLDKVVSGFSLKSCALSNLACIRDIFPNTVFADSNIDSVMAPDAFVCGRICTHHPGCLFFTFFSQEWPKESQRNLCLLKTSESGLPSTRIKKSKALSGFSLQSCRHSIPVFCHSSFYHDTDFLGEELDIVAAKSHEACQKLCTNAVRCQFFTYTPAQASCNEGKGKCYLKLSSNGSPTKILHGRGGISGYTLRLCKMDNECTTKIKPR
Target sequence (P03951 388-625 limits assumed): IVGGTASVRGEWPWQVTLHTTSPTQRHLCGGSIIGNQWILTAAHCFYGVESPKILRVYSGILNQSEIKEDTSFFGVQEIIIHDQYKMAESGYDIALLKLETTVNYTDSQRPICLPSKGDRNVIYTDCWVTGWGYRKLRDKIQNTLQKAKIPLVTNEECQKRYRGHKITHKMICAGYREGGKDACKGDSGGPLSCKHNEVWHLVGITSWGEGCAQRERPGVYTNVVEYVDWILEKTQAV
thrombin 1536 – inhibitors of human thrombin; hit rate 0.26% among 220,000; alpha-thrombin, Boc-VPR-AMC fluorogenic substrate cleavage; inhibition, % at 5 µM;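 active means inhibition at or above 40%; inactive means inhibition below 40%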;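 further: 0% = enzyme with no compound and 100% = wells without enzyme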
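signal = AMC fluorescence, 355/460 nm | material = human alpha-thrombin enzyme | control set = enzyme without compound as high, wells lacking enzyme as low | times = reaction at room temperature | read-out basis = percent inhibition scaled between no-compound controls and no-enzyme blanks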
EP2 confirm – EP2 receptor cAMP induction, counter-screens negative; calls only at 20 µM (by protocol); AID 1080; shares compounds with EP2 modulator; hit rate 47% among 1,300; C6 glioma EP2 cells, cAMP HTRF induction; plus low (about EC15) PGE2 agonist;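 active means cAMP induction above 50% in the main assay while under 30% in all four parallel counter assays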;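 further: rat C6 glioma cells stably expressing human EP2 receptor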
An asterisk follows results filed as active; ! = repeats disagree. Shown are actives, neighbours in structure and some others; about 2.1% of the full set was active somewhere.

Screening C(=N\N1CCN(C2c3ccccc3-c3ccccc32)CC1)/c1cccnc1 returned EP2 modulator 74*, PGE2 EP2 inh 15, FXIIa inh 1536 25, hK5 inh -21, FXIa inh 1536 18, thrombin 1536 -5 and EP2 confirm inactive.
For COc1ccc2cc(CN(C)CC3CCN(C)C3)c(OC)nc2c1 (stereo unspecified) the results were EP2 modulator 16 and PGE2 EP2 inh 12.
Screening Cc1ccc(NCc2n[nH]c(=S)n2Cc2ccccc2)cc1Cl returned EP2 modulator 55, PGE2 EP2 inh 6, FXIIa inh 1536 8, hK5 inh 4, FXIa inh 1536 -1, thrombin 1536 -6 and EP2 confirm inactive.
Cc1cnc(C(=O)Nc2nnc(CC(=O)N3CCOCC3)s2)cn1 was read as EP2 modulator 29 and PGE2 EP2 inh 11.
For CC1=CC2C(C(C)C)CCC(C)(O)C2CC1 (stereo unspecified) the results were EP2 modulator 65*, PGE2 EP2 inh 6 and EP2 confirm active.
`CC(OC(=O)c1oc2ccccc2c1COc1ccccc1)C(=O)NC(N)=O` (stereo unspecified) gave EP2 modulator 70*, PGE2 EP2 inh 5, FXIIa inh 1536 4, hK5 inh -1, FXIa inh 1536 -5, thrombin 1536 -7 and EP2 confirm inactive.
`CCn1nnnc1SCC(=O)Nc1cccc(C)n1` gave EP2 modulator 70*, PGE2 EP2 inh 9, FXIIa inh 1536 18, hK5 inh -4, FXIa inh 1536 8, thrombin 1536 5 and EP2 confirm inactive.
For Cn1c(=O)c(NCCc2ccccc2)c2c3c(cccc31)C(=O)c1ccccc1-2 the results were EP2 modulator 77*, PGE2 EP2 inh 2, FXIIa inh 1536 20, hK5 inh -19, FXIa inh 1536 8, thrombin 1536 6 and EP2 confirm active.
`O=S(=O)(C=C(c1ccccc1)c1ccccc1)c1ccccc1` gave EP2 modulator 77*, PGE2 EP2 inh 14, FXIIa inh 1536 12, hK5 inh -11, FXIa inh 1536 1, thrombin 1536 0 and EP2 confirm active.
COc1ccccc1/C=C(/C(=O)OCC(=O)Nc1ccccc1C(C)C)c1ccccc1 was read as EP2 modulator 68*, PGE2 EP2 inh 10, FXIIa inh 1536 16, hK5 inh -2, FXIa inh 1536 10, thrombin 1536 4 and EP2 confirm active.
Screening O=C(Nc1ccccc1N1CCOCC1)c1cccc([N+](=O)[O-])c1 returned EP2 modulator 2, PGE2 EP2 inh 10, FXIIa inh 1536 7, hK5 inh 7, FXIa inh 1536 5 and thrombin 1536 -8.
Cc1cc(C(=O)Nc2cccc(/C=C/C(=O)O)c2)c(C)o1 was read as EP2 modulator 99*, PGE2 EP2 inh 3, FXIIa inh 1536 6, hK5 inh -2, FXIa inh 1536 -5, thrombin 1536 -3 and EP2 confirm active.
For CCCOC1CCCN(Cc2cn(CC(=O)NC3CC3)c3ccccc23)C1 (stereo unspecified) the results were EP2 modulator -41 and PGE2 EP2 inh 7.
Screening CCOC(=O)C1=NN(c2cccc(C)c2)C2(S1)SC(C(C)=O)=C(C)N2c1ccccc1 (stereo unspecified) returned EP2 modulator 78*, PGE2 EP2 inh 2, FXIIa inh 1536 12, hK5 inh -6, FXIa inh 1536 -5, thrombin 1536 2 and EP2 confirm active.
Screening CCCn1c(=O)c(C(=O)Nc2ccccc2C(F)(F)F)c(O)c2ccccc21 returned EP2 modulator -33 and PGE2 EP2 inh 10.
CC(NS(=O)(=O)c1ccc(S(=O)(=O)NC2CC2)cc1)c1cccs1 (stereo unspecified) was read as EP2 modulator -10 and PGE2 EP2 inh 11.
Screening Cc1cc(C)cc(OCC(=O)N2N=C3CCCCC3C2(O)C(F)(F)F)c1 (stereo unspecified) returned EP2 modulator -79 and PGE2 EP2 inh 8.
Screening CC(C)(C)C1CCc2onc(C(=O)Nc3cccnc3)c2C1 (stereo unspecified) returned EP2 modulator 52, PGE2 EP2 inh 3, FXIIa inh 1536 9, hK5 inh 1, FXIa inh 1536 3, thrombin 1536 -3 and EP2 confirm inactive.
For CCC(c1nnnn1C1CCCCC1)N(Cc1cc2cccc(C)c2[nH]c1=O)C1CCCCC1 (stereo unspecified) the results were EP2 modulator 17 and PGE2 EP2 inh 7.
Screening COCCOc1cc(NC(=O)c2sccc2Oc2ccc([N+](=O)[O-])cc2F)c(Cl)cc1Cl returned EP2 modulator 30, PGE2 EP2 inh 7, FXIIa inh 1536 13, hK5 inh -21, FXIa inh 1536 0 and thrombin 1536 -12.
CCCCOc1ccccc1NC(=O)c1scc2c1OCCO2 was read as EP2 modulator 87*, PGE2 EP2 inh 5, FXIIa inh 1536 4, hK5 inh 0, FXIa inh 1536 3, thrombin 1536 1 and EP2 confirm active.
CCCn1c(=O)[nH]c(=O)c2c1nc(-c1ccccc1OC(F)F)n2CCOC was read as EP2 modulator 84*, PGE2 EP2 inh 2, FXIIa inh 1536 17, hK5 inh -4, FXIa inh 1536 6, thrombin 1536 4 and EP2 confirm inactive.
For O=c1[nH]c(N2CCCCC2)nc2c1CCN(Cc1c(F)cccc1F)C2 the results were EP2 modulator -66 and PGE2 EP2 inh 2.
O=C(CNCC1CCCCC1)Nc1ccccc1N1CCCCC1 was read as EP2 modulator 66*, PGE2 EP2 inh 5, FXIIa inh 1536 9, hK5 inh -3, FXIa inh 1536 -1, thrombin 1536 0 and EP2 confirm active.
`O=C(CN1CCCCCCC1)Nc1ccc(Cl)cc1Cl` gave EP2 modulator 66*, PGE2 EP2 inh 5, FXIIa inh 1536 5, hK5 inh -3, FXIa inh 1536 -3, thrombin 1536 -3 and EP2 confirm inactive.

Screening results as filed in PubChem.
